In ChEMBL document CHEMBL1142157, “Optimal antimicrobial catheter lock solution, using different combinations of minocycline, EDTA, and 25-percent ethanol, rapidly eradicates organisms embedded in biofilm” (2007):

Experiments:
Format in all cases: functional
Candida parapsilosis [1] = assay: Antimicrobial activity against Candida parapsilosis embedded in MRD biofilm at 3 mg/ml after 15 mins in drug assessed as 24 hr regrowth
How it was run: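 MRD C. parapsilosis-colonized segments were soaked 15 min at 37°C in drug in broth. A second set was reincubated 24 h at 37°C in Mueller-Hinton broth, scrape-sonicated and plated on sheep blood agar overnight. Regrowth is given as mean CFU/ml ± SD, capped at 500.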

Staphylococcus aureus [2] = assay: Antimicrobial activity against methicillin-resistant Staphylococcus aureus in silicone disk biofilm at 3 mg/ml after 60 mins
How it was run: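 Silicone disks preconditioned in human plasma for 24 h at 37°C with shaking, then shaken 24 h at 37°C with MRSA at 5.5 × 10^5 cells/ml in MHB. Disks washed 30 min in 0.9% saline, exposed to drug for 1 h at 37°C, sonicated 5 min in saline, vortexed and plated on blood agar overnight. 5–10 replicates. Mean CFU/ml, capped at 5,000.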

Candida parapsilosis [3] = assay: Antimicrobial activity against Candida parapsilosis in silicone disk biofilm at 3 mg/ml after 60 mins
How it was run: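 Silicone disks were preconditioned in human plasma for 24 h at 37°C with shaking. They were then colonized 24 h with C. parapsilosis at 5.5 × 10^5 cells/ml in MHB and washed 30 min in saline. Disks were exposed 1 h at 37°C to drug or MHB, sonicated 5 min in saline, vortexed and plated on blood agar. 5–10 replicates; mean CFU/ml ± SD, capped at 5,000.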

Candida parapsilosis [4] = assay: Antimicrobial activity against Candida parapsilosis embedded in MRD biofilm at 3 mg/ml after 15 mins
How it was run: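 MRD catheter segments colonized by infusing C. parapsilosis-infected 5% dextrose (2 × 10^2 CFU/ml) at 60 ml/h for 8 h at 37°C, then incubated 10 h more and flushed with saline 2 h. Segments soaked 15 min at 37°C in drug in Mueller-Hinton broth (MHB alone as control). Then scrape-sonicated 5 min in Trypticase soy broth and plated on blood agar overnight. Mean CFU/ml ± SD reported, capped at 500.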

Candida parapsilosis [5] = assay: Antimicrobial activity against Candida parapsilosis in silicone disk biofilm at 3 mg/ml after 60 mins in drug assessed as 24 hr regrowth
How it was run: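 C. parapsilosis biofilm on plasma-coated silicone disks was exposed 1 h at 37°C to drug, then saline-washed and incubated overnight at 37°C in Trypticase soy broth. Disks were then sonicated 5 min in that broth and plated on sheep blood agar. 5–10 replicates; regrowth is given as mean CFU/ml ± SD, capped at 5,000.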

Staphylococcus aureus [6] = assay: Antimicrobial activity against methicillin-resistant Staphylococcus aureus in silicone disk biofilm at 3 mg/ml after 60 mins in drug assessed as 24 hr regrowth
How it was run: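 MRSA biofilm on plasma-coated silicone disks (inoculum 5.5 × 10^5 cells/ml in MHB, 24 h, 37°C, shaking), saline-washed, then exposed to drug for 1 h at 37°C. Disks washed in saline, incubated overnight at 37°C in Trypticase soy broth, sonicated 5 min in that broth and plated on blood agar. 5–10 replicates. Mean CFU/ml, capped at 5,000.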

Staphylococcus aureus [7] = assay: Antimicrobial activity against methicillin-resistant Staphylococcus aureus embedded in MRD biofilm model at 3 mg/ml after 15 mins in drug assessed as 24 hr regrowth
How it was run: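 MRSA biofilm grown on catheter segments in a modified Robbins device: 5% dextrose infusate at 2 × 10^5 CFU/ml, 60 ml/h for 8 h at 37°C, then 10 h incubation and a saline flush. Segments exposed to drug in broth for 15 min at 37°C, then reincubated 24 h at 37°C in Mueller-Hinton broth, scrape-sonicated and plated on blood agar. Mean CFU/ml, capped at 500.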

Staphylococcus aureus [8] = assay: Antimicrobial activity against methicillin-resistant Staphylococcus aureus embedded in MRD biofilm model at 3 mg/ml after 15 mins
How it was run: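 MRSA clinical isolates from catheter-related bacteremia. Infusate of 2 × 10^5 CFU/ml in 5% dextrose water pumped through a modified Robbins device at 60 ml/h for 8 h at 37°C, then 10 h further incubation and a 2 h saline flush. Catheter segments soaked in drug in Mueller-Hinton broth for 15 min at 37°C, scrape-sonicated in TSB, plated on blood agar overnight. Mean CFU/ml, capped at 500.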

For `CN(C)c1ccc(O)c2c1C[C@H]1C[C@H]3[C@H](N(C)C)C(O)=C(C(N)=O)C(=O)[C@@]3(O)C(O)=C1C2=O` [MINOCYCLINE], which CFU/ml (Candida parapsilosis [1]) is on record?
Its CFU/ml is 500.

What about the CFU/ml (Staphylococcus aureus [2]) of the same compound?
The CFU/ml was 5000.

What about the CFU/ml (Candida parapsilosis [3]) of the same compound?
Its CFU/ml is 5000.

And the CFU/ml (Candida parapsilosis [4])?
The CFU/ml was 138.

What about the CFU/ml (Candida parapsilosis [5]) of the same compound?
The CFU/ml was 5000.

And the CFU/ml (Staphylococcus aureus [6])?
Its CFU/ml is 5000.

And the CFU/ml (Staphylococcus aureus [7])?
The CFU/ml was 308.

And the CFU/ml (Staphylococcus aureus [8])?
The CFU/ml was 324.
